In ChEMBL document CHEMBL1275585, “Combined antibacterial and anti-inflammatory activity of a cationic disubstituted dexamethasone-spermine conjugate” (Antimicrob Agents Chemother, 2010) one finds MIC and Activity data, which are given here for five molecules.

≈ marks a conversion by molar mass, not a printed value. Calls of active or inactive are those of the source. No cut-off for these calls is given here.

The subject of data set [1] is Staphylococcus aureus. The data set is described as follows: Antibacterial activity against macrolide-lincosamide-streptogramin B-positive, beta-lactamase-positive, methicillin-resistant Staphylococcus aureus ATCC 43300. The format is functional. In a few lines: (§1)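 MIC by broth dilution in Mueller-Hinton broth, inoculum 8 × 10^5 CFU/ml. Strains were typed for beta-lactamase with cefinase, for methicillin susceptibility by Etest, and for macrolide-lincosamide-streptogramin B by disc diffusion on MHA at 0.5 McFarland.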

In data set [2] the test system is Staphylococcus aureus. Nature of the data set: Antibacterial activity against macrolide-lincosamide-streptogramin B-negative, beta-lactamase-positive, methicillin-susceptible Staphylococcus aureus isolate 5. The format is functional.
Data set [3] deals with Staphylococcus aureus. The data set is described as follows: Antibacterial activity against macrolide-lincosamide-streptogramin B-positive, beta-lactamase-positive, methicillin-resistant Staphylococcus aureus isolate 6. It is filed as functional. In a few lines:
as §1

For data set [4], the system named is Staphylococcus aureus. Nature of the data set: Antibacterial activity against macrolide-lincosamide-streptogramin B-negative, beta-lactamase-positive, methicillin-susceptible Staphylococcus aureus isolate 4. It is filed as functional.
The subject of data set [5] is Staphylococcus aureus. The data set is described as follows: Antibacterial activity against macrolide-lincosamide-streptogramin B-negative, beta-lactamase-positive, methicillin-susceptible Staphylococcus aureus isolate 3. The format is functional.
In data set [6] the test system is Staphylococcus aureus. Nature of the data set: Antibacterial activity against macrolide-lincosamide-streptogramin B-negative, beta-lactamase-positive, methicillin-susceptible Staphylococcus aureus ATCC 29213. It is filed as functional.
The subject of data set [7] is Staphylococcus aureus. Nature of the data set: Antibacterial activity against macrolide-lincosamide-streptogramin B-negative, beta-lactamase-positive, methicillin-susceptible Staphylococcus aureus ATCC 29213 in presence of clavulanic acid. The format is functional. A digest of the protocol: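 Amoxicillin/clavulanic acid MIC against S. aureus measured alone and together with sublethal D2S concentrations.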

Data set [8] in a line: Cytotoxicity against human neutrophil assessed as effect on cell viability up to 20 uM after 12 hrs by microscopy. It is filed as cell-based. A digest of the protocol: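 Freshly isolated human blood neutrophils incubated with D2S up to 20 µM for 12 h. Viability scored by manual trypan blue exclusion.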
The subject of the next data set is Pseudomonas aeruginosa. The data set is described as follows: Bactericidal activity against kanamycin-resistant Pseudomonas aeruginosa PAO1 up to 50 uM after 1 hr by time-kill assay.

Take `CN(C)[C@@H]1C(O)=C(C(N)=O)C(=O)[C@@]2(O)C(O)=C3C(=O)c4c(O)cccc4[C@@](C)(O)[C@H]3C[C@@H]12` [TETRACYCLINE]: the MIC (commonly the lowest concentration found to suppress growth) is 0.625 µg/mL (≈ 1.41 µM) against Staphylococcus aureus [1]; 40 µg/mL (≈ 90 µM) with Staphylococcus aureus [2]; 20 µg/mL (≈ 45 µM) against Staphylococcus aureus [3]; 1.25 µg/mL (≈ 2.81 µM) with Staphylococcus aureus [4]; 1.25 µg/mL (≈ 2.81 µM) in the data set on Staphylococcus aureus [5]; 1.25 µg/mL (≈ 2.81 µM) against Staphylococcus aureus [6].

Regarding `NCC[C@H](O)C(=O)N[C@@H]1C[C@H](N)[C@@H](O[C@H]2O[C@H](CN)[C@@H](O)[C@H](O)[C@H]2O)[C@H](O)[C@H]1O[C@H]1O[C@H](CO)[C@@H](O)[C@H](N)[C@H]1O` [AMIKACIN], the MIC turned out to be 25 µg/mL (≈ 42.7 µM) in the data set with Staphylococcus aureus [1]; 1.6 µg/mL (≈ 2.73 µM) against Staphylococcus aureus [2]; 25 µg/mL (≈ 42.7 µM) in the data set with Staphylococcus aureus [3]; 3.2 µg/mL (≈ 5.46 µM) against Staphylococcus aureus [4]; 1.6 µg/mL (≈ 2.73 µM) against Staphylococcus aureus [5]; 1.6 µg/mL (≈ 2.73 µM) with Staphylococcus aureus [6].

For `CC[C@H]1OC(=O)[C@H](C)[C@@H](O[C@H]2C[C@@](C)(OC)[C@@H](O)[C@H](C)O2)[C@H](C)[C@@H](O[C@@H]2O[C@H](C)C[C@H](N(C)C)[C@H]2O)[C@](C)(O)C[C@@H](C)C(=O)[C@H](C)[C@@H](O)[C@]1(C)O` [ERYTHROMYCIN], the MIC with Staphylococcus aureus [1] came to 400 µg/mL (≈ 545 µM); in the data set with Staphylococcus aureus [2], 0.2 µg/mL (≈ 0.273 µM); in the data set on Staphylococcus aureus [3] it was 400 µg/mL (≈ 545 µM); against Staphylococcus aureus [4] it was 0.4 µg/mL (≈ 0.545 µM); with Staphylococcus aureus [5], 0.2 µg/mL (≈ 0.273 µM); against Staphylococcus aureus [6], 0.4 µg/mL (≈ 0.545 µM).

Consider `CC1(C)S[C@@H]2[C@H](NC(=O)[C@H](N)c3ccc(O)cc3)C(=O)N2[C@H]1C(=O)O` [AMOXICILLIN], for which the MIC worked out at 12.5 µg/mL (≈ 34.2 µM) against Staphylococcus aureus [1]; 3.2 µg/mL (≈ 8.76 µM) with Staphylococcus aureus [2]; 12.5 µg/mL (≈ 34.2 µM) in the data set on Staphylococcus aureus [3]; 1.6 µg/mL (≈ 4.38 µM) in the data set with Staphylococcus aureus [4]; 0.2 µg/mL (≈ 0.547 µM) in the data set with Staphylococcus aureus [5]; 0.4 µg/mL in the data set with Staphylococcus aureus [7].

As to `C[C@@H]1C[C@H]2[C@@H]3CCC4=CC(=O)C=C[C@]4(C)[C@@]3(F)[C@@H](O)C[C@]2(C)[C@@]1(O)C(=O)CO` [DEXAMETHASONE], the Activity result in [8] is recorded as “Non-toxic”. The outcome with Pseudomonas aeruginosa was inactive.
